The species entered for data set [1] is Homo sapiens. Description: Inhibition of protease (unknown origin) using deacetylated peptide as substrate assessed as luminescence at 10 uM after 30 mins relative to control. The arrangement: scale not given: the % may be the effect or the level left. In a few lines: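 Counter-screen without sirtuin: compound from DMSO stock diluted in Sirt-Glo buffer, then Sirt-Glo reagent added carrying non-acetylated control peptide. DMSO was 2.5% v/v. Mixed by shaking 30 min at 25 °C, then luminescence read. Result is % of control (peptide plus reagent in vehicle) after subtracting the vehicle-only blank.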

The target in data set [2] is T1, NAD-dependent protein deacetylase sirtuin-2 (Homo sapiens, UniProt Q8IXJ6).
T1 sequence (Q8IXJ6 whole entry): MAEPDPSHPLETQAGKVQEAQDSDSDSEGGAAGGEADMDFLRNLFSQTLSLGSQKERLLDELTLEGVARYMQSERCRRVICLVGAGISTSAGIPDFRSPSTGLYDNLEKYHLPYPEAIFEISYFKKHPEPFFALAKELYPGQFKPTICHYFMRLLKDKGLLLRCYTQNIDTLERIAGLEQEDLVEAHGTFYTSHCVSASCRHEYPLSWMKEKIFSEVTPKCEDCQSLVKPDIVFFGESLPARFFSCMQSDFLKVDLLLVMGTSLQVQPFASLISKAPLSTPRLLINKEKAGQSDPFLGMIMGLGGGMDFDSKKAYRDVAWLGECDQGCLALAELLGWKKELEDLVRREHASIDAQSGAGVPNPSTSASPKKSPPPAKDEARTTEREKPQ
Description: Inhibition of human recombinant SIRT2 assessed as deacetylation of N-acetyl lysine residue in p53 (317 to 320) after 30 mins by luciferase-mediated luminescence assay.

The nature of data set [3]: Self-aggregation of the compound in PBS assessed as derived light scattering count rate at 1 uM at pH 7.4 (reference value: 15.5 +/- 0.4 kilocount/sec). Format: physicochemical. The settings on record: buffer, pH 7.4, 1 µM.
Data set [4] deals with T2, NAD-dependent protein deacetylase sirtuin-1 (Homo sapiens) (UniProt Q96EB6).
T2 sequence (whole entry): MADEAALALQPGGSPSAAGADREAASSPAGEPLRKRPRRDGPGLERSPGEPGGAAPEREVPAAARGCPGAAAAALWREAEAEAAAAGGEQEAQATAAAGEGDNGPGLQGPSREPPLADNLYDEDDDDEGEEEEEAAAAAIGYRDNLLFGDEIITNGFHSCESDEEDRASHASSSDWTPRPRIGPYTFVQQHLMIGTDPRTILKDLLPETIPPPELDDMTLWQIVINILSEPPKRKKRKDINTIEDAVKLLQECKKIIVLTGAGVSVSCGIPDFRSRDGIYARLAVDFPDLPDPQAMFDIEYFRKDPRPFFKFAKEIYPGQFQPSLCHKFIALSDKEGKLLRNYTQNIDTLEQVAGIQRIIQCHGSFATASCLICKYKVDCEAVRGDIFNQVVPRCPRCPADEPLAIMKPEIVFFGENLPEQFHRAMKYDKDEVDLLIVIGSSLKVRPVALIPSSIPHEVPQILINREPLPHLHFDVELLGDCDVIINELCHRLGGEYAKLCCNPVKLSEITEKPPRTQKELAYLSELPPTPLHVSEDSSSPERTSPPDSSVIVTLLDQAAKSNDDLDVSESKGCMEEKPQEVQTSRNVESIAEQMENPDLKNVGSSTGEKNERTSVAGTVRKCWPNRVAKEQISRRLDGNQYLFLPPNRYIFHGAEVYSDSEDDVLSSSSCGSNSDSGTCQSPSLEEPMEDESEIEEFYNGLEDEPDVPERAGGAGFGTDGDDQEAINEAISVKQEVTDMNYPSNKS
Kind of data set: Inhibition of human recombinant SIRT1 assessed as deacetylation of N-acetyl lysine residue in p53 (317 to 320) at 10 uM after 30 mins by luciferase-mediated luminescence assay relative to control. In a few lines:
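Recombinant human SIRT1 at 0.1 unit/well, with the enzyme amount chosen from the mid-linear range of a signal-to-noise titration, in Sirt-Glo buffer. Serially diluted inhibitor in DMSO covers a 10^3-fold range, with 2.5% DMSO final. The single-point screen is at a fixed 10 µM. Enzyme and inhibitor were agitated 30 min at 25 °C, then Sirt-Glo reagent added and shaken another 30 min at 25 °C before luminescence was read. Activity is % of the enzyme-only control after blank subtraction. IC50 comes from a sigmoidal fit of % activity against log concentration, run in triplicate across ≥2 independent experiments.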

The target in data set [5] is T3, NAD-dependent protein deacetylase sirtuin-1 (Homo sapiens, UniProt Q96EB6).
T3 sequence (Q96EB6 whole entry): T2 sequence (whole entry)
Description: Inhibition of human recombinant SIRT1 assessed as deacetylation of N-acetyl lysine residue in p53 (317 to 320) after 30 mins by luciferase-mediated luminescence assay.

Data set [6] in a line: Self-aggregation of the compound in PBS assessed as derived light scattering count rate at 10 uM at pH 7.4 (reference value: 15.5 +/- 0.4 kilocount/sec). Format: physicochemical. The settings on record: buffer, pH 7.4, 10 µM.
The species entered for data set [7] is Homo sapiens. Kind of data set: Selectivity ratio of IC50 for human recombinant SIRT1 to IC50 for human recombinant SIRT2.
Data set [8] can be described thus: Solubility of the compound in phosphate buffer at pH 7.4 at 25 degC by turbimetric method. Format: physicochemical. The gist of the method: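 Turbidimetric solubility. Compound from DMSO stock was added to phosphate buffer pH 7.4 at 1–50 µM final, with 1% v/v DMSO. Plate shaken 30 min at 25 °C and absorbance read at 620 nm. Solubility is assigned to the concentration range where absorbance rises two-fold or more, from 3 separate determinations.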

Data set [9] in a line: Cytotoxicity against human IMR90 cells assessed as cell viability after 72 hrs by MTS assay. Format: cell-based. Conditions: IMR-90, 72 h.
The nature of data set [10]: Self-aggregation of the compound in PBS assessed as derived light scattering count rate at 250 uM at pH 7.4 (reference value: 15.5 +/- 0.4 kilocount/sec). Format: physicochemical. Conditions: buffer, pH 7.4, 250 µM.
The nature of data set [11]: Self-aggregation activity of the compound in PBS assessed as derived light scattering count rate at 25 uM at pH 7.4 (reference value: 15.5 +/- 0.4 kilocount/sec). Format: physicochemical. The settings on record: buffer, pH 7.4, 25 µM.

SMILES strings stand for the structures. pIC50: −log10 of the molar value. Values after ≈ are worked out from the molar mass of the structure shown. Active and inactive are the calls of the source. No cut-off for these calls is given here.

One may read the pIC50 as the IC50 on a negative log10 scale, so that one unit is a factor of ten. What is called inhibition is how much of the control response was suppressed. As to `CCCCCCCCn1c2c(c3cc(-c4cccc(C)c4)ccc31)CN(C(N)=O)CC2`, the Activity was 97.1% in the data set listed under Homo sapiens [1], 19 kC/sec in data set [3] and 541 kC/sec in data set [6]. Further, the pIC50 was 5.11 in data set [2] and less than 4.00 in [5]. Moreover, in data set [4], the inhibition entry was “inactive”.

For `CCCCn1c2c(c3cc(-c4cnc(N)nc4)ccc31)CNCC2`, the pIC50 in data set [2] is less than 4.00. Also, in [4], the inhibition result is “inactive”.

In general, kinetic solubility refers to solubility judged after dilution from a stock solution rather than from solid. Consider `CCCCCCCCn1c2c(c3cc(-c4ccc(S(C)(=O)=O)cc4)ccc31)CN(C)CC2`, for which the Activity came to 97.8% in the data set filed under Homo sapiens [1], 17 kC/sec in data set [3] and 130.7 kC/sec in data set [6]. Also, the Ratio IC50 in the data set filed under Homo sapiens [7] was more than 40. The negative logarithm of the IC50 (pIC50) in data set [2] was 5.22; in data set [5] it was less than 3.60. The compound also displayed a solubility (kinetic) in [8] of 3.1 µM (≈ 1.4 µg/mL). Besides, in [4], the inhibition amounted to 12.8%.

In the case of `Cc1cccc(-c2ccc3[nH]c4c(c3c2)CNCC4)c1`, the pIC50 in data set [2] was 4.00.

Regarding `CCCCCCCCn1c2c(c3cc(-c4cccc(C)c4)ccc31)CN(C(=O)OCC)CC2`, in [4], the inhibition entry is “inactive”.

On to `CCCCCCCCn1c2c(c3cc(-c4cnc(N)nc4)ccc31)CN(CC)CC2`, for which the inhibition entry in data set [4] was “inactive”.

As to `CCCCCCCCn1c2c(c3cc(-c4cccc(C)c4)ccc31)CN(Cc1ccc(O)cc1)CC2`, the inhibition result in data set [4] is “inactive”.

`CCCCCCCCn1c2c(c3cc(-c4cnc(N)nc4)ccc31)CN(CCO)CC2`: the inhibition result in data set [4] is “inactive”.

As to `CCCCCCCCn1c2c(c3cc(F)ccc31)CN(Cc1ccc(O)cc1)CC2`, the inhibition result in data set [4] is “inactive”.

As to `CCCCCCCCn1c2c(c3cc(F)ccc31)CN(C)CC2`, in data set [4], the inhibition result was “inactive”.

Take `CCCCCCCCn1c2c(c3cc(-c4cccc(C)c4)ccc31)CNCC2`: the Ratio IC50 in the data set filed under Homo sapiens [7] was determined as 2. For the same compound, the pIC50 in data set [2] was 5.00; in data set [5] it was 4.70. Besides, the inhibition in data set [4] is 5.1%.

On to `CCCCCCCCn1c2c(c3cc(-c4cnc(N)nc4)ccc31)CN(C(C)C)CC2`, for which the figures for the pIC50 in data set [2] and in [5] were 4.70 and 4.25, respectively. The Activity in [3] came out at 16.8 kC/sec; in [6], 137 kC/sec. The inhibition in data set [4] was found to be 15.3%.

Regarding `CCCCn1c2c(c3cc(-c4cccc(C)c4)ccc31)CNCC2`, the pIC50 in data set [2] is 4.02. The inhibition result in data set [4] is “inactive”.

As to `CCCCCCCCn1c2c(c3cc(-c4ccc(S(C)(=O)=O)cc4)ccc31)CN(C(N)=O)CC2`, the values for the Activity (in the data set listed under Homo sapiens [1]; in [3]; in data set [6]) were 98.6%, 15.6 kC/sec and 29 kC/sec, respectively. In addition, the pIC50 in data set [2] is 5.40; in data set [9], 4.84; in data set [5], 4.55. The compound also returned a kinetic solubility in data set [8] of 1.6 µM (≈ 0.771 µg/mL). Also, in data set [4], the inhibition was found to be 51.8%.

Take `Cc1cccc(-c2ccc3[nH]c4c(c3c2)CN(C)CC4)c1`: the pIC50 in data set [2] was 4.08.

`CN1CCc2[nH]c3ccc(-c4cnc(N)nc4)cc3c2C1`: the pIC50 in [2] is less than 3.60.

Consider `CCCCCCCCn1c2c(c3cc(-c4cnc(N)nc4)ccc31)CN(C(N)=O)CC2`, for which the pIC50 is 4.85 in data set [2] and 4.20 in data set [5]. For the same compound, in [4], the inhibition entry is “inactive”.

`CCCCCCCCn1c2c(c3cc(-c4cnc(N)nc4)ccc31)CN(C(=O)OCC)CC2`: the inhibition result in [4] was “inactive”.

With `CCCCCCCCn1c2c(c3cc(-c4cnc(N)nc4)ccc31)CN(C)CC2`, the figures for the Activity (in the data set filed under Homo sapiens [1]; in [3]; in data set [6]) were 98.7%, 15.8 kC/sec and 24 kC/sec, respectively. Further, the pIC50 is 4.75 in data set [2] and less than 4.00 in data set [5]. In [4], the inhibition entry was “inactive”.

Take `CCCCCCCCn1c2c(c3cc(-c4ccnc(F)c4)ccc31)CN(C(N)=O)CC2`: in [4], the inhibition result was “inactive”.

Consider `CCCCCCCCn1c2c(c3cc(-c4cnc(N)nc4)ccc31)CN(S(C)(=O)=O)CC2`, for which the inhibition entry in [4] was “inactive”.

For `CCCCCCCCn1c2c(c3cc(-c4cccc(C)c4)ccc31)CN(Cc1ccccc1)CC2`, the Activity was 99% in the data set listed under Homo sapiens [1], 32 kC/sec in data set [3] and 769 kC/sec in [6]. Also, the pIC50 was 5.09 in [2] and less than 4.00 in data set [5]. Besides, in [4], the inhibition was less than 5%.

As for `CCCCCCCCn1c2c(c3cc(-c4cccc(C)c4)ccc31)CN(C)CC2`, the Activity in the data set listed under Homo sapiens [1] came to 98.6%; in [3], 17.9 kC/sec; in data set [6] it was 178 kC/sec. The negative-log IC50 (pIC50) in data set [2] was 5.21; in [5] it was 4.68. In data set [8], this compound had a kinetic solubility of 3.1 µM (≈ 1.2 µg/mL). Besides, in [4], the inhibition was 66.4%.

As for `CCCCCCCCn1c2c(c3cc(-c4ccnc(F)c4)ccc31)CNCC2`, in data set [4], the inhibition worked out at 1.1%.

With `CC(C)=CCn1c2c(c3cc(-c4cccc(C)c4)ccc31)CN(Cc1ccc(O)cc1)CC2`, in data set [4], the inhibition entry is “inactive”.

For the compound `CCCCCCCCn1c2c(c3cc(-c4cccc(C)c4)ccc31)CN(C(C)C)CC2`, the Activity in the data set filed under Homo sapiens [1] came out at 100%; in [3], 27 kC/sec; in data set [6], 558 kC/sec. The pIC50 was 4.95 in data set [2] and 4.59 in data set [5]. In [8], this compound came in with a kinetic solubility of 1.6 µM (≈ 0.667 µg/mL). Also, the inhibition in data set [4] was 2.4%.

Consider `CCCCn1c2c(c3cc(-c4ccc(S(C)(=O)=O)cc4)ccc31)CNCC2`, for which the Activity in the data set listed under Homo sapiens [1] stood at 98.6%. For the same compound, the negative logarithm of the IC50 (pIC50) in data set [2] is 4.70. In addition, the inhibition result in [4] is “inactive”.

On to `O=C(OCc1ccccc1)c1ccccc1` [BENZYL BENZOATE], for which the Activity in data set [10] came out at 1148 kC/sec; in data set [11], 76 kC/sec.

In the case of `CCCCCCCCn1c2c(c3cc(-c4cnc(N)nc4)ccc31)CNCC2`, the Activity was 96.3% in the data set filed under Homo sapiens [1], 16.1 kC/sec in data set [3] and 137 kC/sec in data set [6]. Moreover, the pIC50 is 4.93 in [2] and 4.42 in [5]. This compound also came in with a solubility (kinetic) in data set [8] of 6.3 µM (≈ 2.38 µg/mL). Moreover, in data set [4], the inhibition came to 2.4%.

Consider `CN1CCc2[nH]c3ccc(-c4ccc(S(C)(=O)=O)cc4)cc3c2C1`, for which the negative logarithm of the IC50 (pIC50) in data set [2] is less than 3.60.

(Values after ChEMBL document CHEMBL3407343, “Functionalized tetrahydro-1H-pyrido[4,3-b]indoles: a novel chemotype with Sirtuin 2 inhibitory activity” (Eur J Med Chem, 2015).)
